Measurements taken from ChEMBL document CHEMBL3098105, “7,7'-Diazaindirubin--a small molecule inhibitor of casein kinase 2 in vitro and in cells” (Bioorg Med Chem, 2014).
Activity calls are given as the source filed them. The calls are words filed in the database; no cut-off is given here.

Columns and labels:
[1] = molecular target: Receptor-type tyrosine-protein kinase FLT3 (Homo sapiens) (UniProt P36888); experiment: Inhibition of FLT3 (unknown origin) assessed as residual activity at 1 uM relative to control
[2] = molecular target: Glycogen synthase kinase-3 beta (Homo sapiens) (UniProt P49841); experiment: Inhibition of GSK3-beta (unknown origin) assessed as residual activity at 1 uM relative to control
[3] = molecular target: Epidermal growth factor receptor (Homo sapiens) (UniProt P00533); experiment: Inhibition of EGF-R (unknown origin) assessed as residual activity at 1 uM relative to control
Chain of Epidermal growth factor receptor (Homo sapiens) (P00533 whole entry): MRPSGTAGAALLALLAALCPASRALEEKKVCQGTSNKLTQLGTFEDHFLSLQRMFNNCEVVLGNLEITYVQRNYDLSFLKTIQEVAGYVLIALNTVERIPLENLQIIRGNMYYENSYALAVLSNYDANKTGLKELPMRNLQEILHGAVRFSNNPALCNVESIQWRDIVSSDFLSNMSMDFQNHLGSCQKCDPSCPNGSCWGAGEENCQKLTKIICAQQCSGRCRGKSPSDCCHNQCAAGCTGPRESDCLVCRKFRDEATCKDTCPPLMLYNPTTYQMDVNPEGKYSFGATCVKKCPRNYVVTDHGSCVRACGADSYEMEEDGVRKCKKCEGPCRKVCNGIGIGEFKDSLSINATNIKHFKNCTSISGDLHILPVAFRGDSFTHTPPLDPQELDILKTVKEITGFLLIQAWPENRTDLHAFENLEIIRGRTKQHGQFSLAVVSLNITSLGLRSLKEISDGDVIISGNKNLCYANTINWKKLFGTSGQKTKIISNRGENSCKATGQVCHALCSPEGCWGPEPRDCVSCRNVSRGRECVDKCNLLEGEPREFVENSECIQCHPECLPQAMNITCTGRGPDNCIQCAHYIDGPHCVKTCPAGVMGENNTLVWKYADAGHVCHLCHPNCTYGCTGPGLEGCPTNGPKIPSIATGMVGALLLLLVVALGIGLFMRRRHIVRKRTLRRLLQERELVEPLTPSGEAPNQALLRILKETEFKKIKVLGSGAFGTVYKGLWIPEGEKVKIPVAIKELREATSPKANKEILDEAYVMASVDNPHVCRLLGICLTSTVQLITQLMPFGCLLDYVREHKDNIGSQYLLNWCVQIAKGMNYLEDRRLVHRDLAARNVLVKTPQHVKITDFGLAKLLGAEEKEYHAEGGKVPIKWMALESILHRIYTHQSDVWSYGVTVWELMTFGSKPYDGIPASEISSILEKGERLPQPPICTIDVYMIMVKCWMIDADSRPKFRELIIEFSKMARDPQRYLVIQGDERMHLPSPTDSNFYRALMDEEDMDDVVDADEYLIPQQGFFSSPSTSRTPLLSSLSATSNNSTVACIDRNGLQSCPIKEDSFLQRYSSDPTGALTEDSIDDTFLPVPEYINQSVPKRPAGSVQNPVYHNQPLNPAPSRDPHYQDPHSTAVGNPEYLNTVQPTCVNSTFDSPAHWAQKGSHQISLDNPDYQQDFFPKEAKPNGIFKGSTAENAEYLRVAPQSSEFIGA

[4] = molecular target: Cyclin-dependent kinase 1/cyclin B1 (Homo sapiens) (UniProt P06493+P14635); experiment: Inhibition of CDK1/CycB1 (unknown origin) assessed as residual activity at 1 uM relative to control; assay type: protein-complex assay
[5] = molecular target: Tyrosine-protein kinase ABL1 (Homo sapiens) (UniProt P00519); experiment: Inhibition of ABL1 (unknown origin) assessed as residual activity at 1 uM relative to control
SK-MEL-5 = experiment: Antiproliferative activity against human SK-MEL-5 cells after 3 days by sulforhodamine B assay; assay type: functional; details: SK-MEL-5, 72 h
Procedure, shortened: (§1)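 Tested in the NCI 60 cell line panel. GI50 is the concentration giving 50% inhibition of cell growth, and values are the mean of two series of tests.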

SNB-19 = experiment: Antiproliferative activity against human SNB19 cells after 3 days by sulforhodamine B assay; assay type: functional; details: SNB-19, 72 h
HCT-15 = experiment: Antiproliferative activity against human HCT15 cells after 3 days by sulforhodamine B assay; assay type: functional; details: HCT-15, 72 h; procedure, shortened: as §1
[6] = molecular target: Mitogen-activated protein kinase 14 (Homo sapiens) (UniProt Q16539); experiment: Inhibition of human SAPK2alpha assessed as residual activity at 1 uM relative to control
Chain of Mitogen-activated protein kinase 14 (Homo sapiens) (Q16539 whole entry): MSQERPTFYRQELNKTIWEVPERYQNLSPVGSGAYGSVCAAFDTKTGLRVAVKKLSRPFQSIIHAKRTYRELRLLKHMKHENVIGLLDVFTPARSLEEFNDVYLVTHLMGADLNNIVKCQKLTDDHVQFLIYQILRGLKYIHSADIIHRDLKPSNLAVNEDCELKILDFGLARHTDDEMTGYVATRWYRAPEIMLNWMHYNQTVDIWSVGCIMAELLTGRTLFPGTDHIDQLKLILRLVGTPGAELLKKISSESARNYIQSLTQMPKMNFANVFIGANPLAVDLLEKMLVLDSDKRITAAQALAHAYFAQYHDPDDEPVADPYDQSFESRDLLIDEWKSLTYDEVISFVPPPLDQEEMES

[7] = molecular target: Ribosomal protein S6 kinase alpha-2 (Homo sapiens) (UniProt Q15349); experiment: Inhibition of human Rsk3 assessed as residual activity at 1 uM relative to control
[8] = molecular target: Rho-associated protein kinase 2 (Homo sapiens) (UniProt O75116); experiment: Inhibition of human ROCK-2 assessed as residual activity at 1 uM relative to control
[9] = molecular target: Protein kinase C theta type (Homo sapiens) (UniProt Q04759); experiment: Inhibition of human PKCtheta assessed as residual activity at 1 uM relative to control
NCI-H226 = experiment: Antiproliferative activity against human NCI-H226 cells after 3 days by sulforhodamine B assay; assay type: functional; details: NCI-H226, 72 h; procedure, shortened: as §1
MCF7 = experiment: Cell cycle arrest in human MCF7 cells assessed as accumulation at S phase at 0.25 uM after 24 hrs using propidium iodide staining by FACS analysis (reference value: 18.59%); assay type: functional
[10] = molecular target: T1, Casein kinase II (Homo sapiens) (UniProt P67870+P68400+P19784); experiment: Inhibition of CK2 in human PANC1 cells assessed as reduction of Akt phosphorylation at S473 at 0.25 to 8 uM after 2 hrs by Western blot analysis; assay type: cell-based; details: PANC-1
Procedure, shortened: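 Panc1 cells were cultured in DMEM with 10% heat-inactivated FBS and penicillin/streptomycin at 37 °C and 5% CO2. Cells were treated with a range of concentrations for 2 h, with Ly294002 as positive control. Urea-buffer lysates (20–40 µg protein) were separated on 10% SDS–PAGE and probed for pAkt (S473) and β-actin. Detection was by ECL.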

[11] = molecular target: RAC-alpha serine/threonine-protein kinase (Homo sapiens) (UniProt P31749); experiment: Inhibition of human PKBalpha assessed as residual activity at 1 uM relative to control
[12] = molecular target: Serine/threonine-protein kinase 24 (Homo sapiens) (UniProt Q9Y6E0); experiment: Inhibition of human MST3 assessed as residual activity at 1 uM relative to control
[13] = molecular target: MAP kinase-interacting serine/threonine-protein kinase 2 (Homo sapiens) (UniProt Q9HBH9); experiment: Inhibition of human Mnk2 assessed as residual activity at 1 uM relative to control
[14] = molecular target: T1, Casein kinase II (Homo sapiens); experiment: Inhibition of CK2-mediated Wnt signaling in human MCF7 cells assessed as reduction of beta-catenin level at 1 uM after 15 mins by Western blot analysis; assay type: cell-based
Procedure, shortened: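 MCF7 cells were grown at 37 °C and 5% CO2 in DMEM with 10% heat-inactivated FBS and penicillin/streptomycin. Cells were exposed to 1 µM for the indicated times, with DMSO as the untreated control. Extracts were made in urea lysis buffer, and 20–40 µg protein was run on 10% SDS–PAGE. Blots were probed with primary antibodies (1:1000, overnight, 4 °C) and read by ECL, with β-actin as loading control.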

[15] = molecular target: Serine/threonine-protein kinase 10 (Homo sapiens) (UniProt O94804); experiment: Inhibition of human LOK assessed as residual activity at 1 uM relative to control
[16] = molecular target: Tyrosine-protein kinase Lyn (Homo sapiens) (UniProt P07948); experiment: Inhibition of human Lyn assessed as residual activity at 1 uM relative to control
Chain of Tyrosine-protein kinase Lyn (Homo sapiens) (P07948 2-512 limits assumed): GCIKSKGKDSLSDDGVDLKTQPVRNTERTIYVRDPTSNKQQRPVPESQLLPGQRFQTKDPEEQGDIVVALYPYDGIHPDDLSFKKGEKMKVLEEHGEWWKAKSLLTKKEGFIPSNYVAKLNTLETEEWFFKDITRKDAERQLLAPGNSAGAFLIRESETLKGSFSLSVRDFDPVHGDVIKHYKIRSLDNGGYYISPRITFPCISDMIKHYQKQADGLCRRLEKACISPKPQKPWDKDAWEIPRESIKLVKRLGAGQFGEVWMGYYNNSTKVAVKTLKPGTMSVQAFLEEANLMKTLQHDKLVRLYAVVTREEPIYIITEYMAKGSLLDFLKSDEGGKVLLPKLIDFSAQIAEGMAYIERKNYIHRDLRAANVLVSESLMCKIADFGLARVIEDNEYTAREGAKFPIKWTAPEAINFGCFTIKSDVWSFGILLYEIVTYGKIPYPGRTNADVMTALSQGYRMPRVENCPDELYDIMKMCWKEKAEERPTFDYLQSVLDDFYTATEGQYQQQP

[17] = molecular target: Tyrosine-protein kinase Lck (Homo sapiens) (UniProt P06239); experiment: Inhibition of human Lck assessed as residual activity at 1 uM relative to control
[18] = molecular target: Mitogen-activated protein kinase kinase kinase kinase 2 (Homo sapiens) (UniProt Q12851); experiment: Inhibition of human GCK assessed as residual activity at 1 uM relative to control
[19] = molecular target: Ephrin type-B receptor 3 (Homo sapiens) (UniProt P54753); experiment: Inhibition of human EphB3 assessed as residual activity at 1 uM relative to control
Chain of Ephrin type-B receptor 3 (Homo sapiens) (P54753 whole entry): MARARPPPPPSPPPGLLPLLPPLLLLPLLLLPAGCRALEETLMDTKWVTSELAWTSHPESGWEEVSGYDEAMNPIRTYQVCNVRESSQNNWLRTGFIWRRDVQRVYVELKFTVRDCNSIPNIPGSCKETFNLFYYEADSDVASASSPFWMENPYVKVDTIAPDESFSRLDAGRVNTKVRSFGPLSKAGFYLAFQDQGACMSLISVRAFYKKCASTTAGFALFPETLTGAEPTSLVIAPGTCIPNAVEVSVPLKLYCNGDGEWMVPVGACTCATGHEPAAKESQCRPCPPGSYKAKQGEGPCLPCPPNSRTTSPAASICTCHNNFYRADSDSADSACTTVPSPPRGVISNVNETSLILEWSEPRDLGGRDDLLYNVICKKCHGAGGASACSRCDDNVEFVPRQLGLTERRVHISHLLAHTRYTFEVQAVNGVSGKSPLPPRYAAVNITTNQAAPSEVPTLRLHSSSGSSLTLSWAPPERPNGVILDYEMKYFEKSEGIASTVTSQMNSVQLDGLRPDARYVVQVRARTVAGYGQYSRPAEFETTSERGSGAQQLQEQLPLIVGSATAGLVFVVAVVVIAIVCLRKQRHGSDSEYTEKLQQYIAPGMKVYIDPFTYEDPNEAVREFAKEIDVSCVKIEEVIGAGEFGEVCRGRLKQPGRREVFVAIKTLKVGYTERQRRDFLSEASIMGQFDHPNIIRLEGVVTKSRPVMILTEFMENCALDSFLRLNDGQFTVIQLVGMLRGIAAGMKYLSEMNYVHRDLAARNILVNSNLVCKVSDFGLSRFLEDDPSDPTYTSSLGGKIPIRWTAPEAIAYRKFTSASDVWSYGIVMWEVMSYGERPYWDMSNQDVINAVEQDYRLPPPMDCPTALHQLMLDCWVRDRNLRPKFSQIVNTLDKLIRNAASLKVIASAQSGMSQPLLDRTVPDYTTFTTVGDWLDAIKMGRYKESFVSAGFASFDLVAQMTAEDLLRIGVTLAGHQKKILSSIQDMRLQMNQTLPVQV

[20] = molecular target: Ephrin type-A receptor 7 (Homo sapiens) (UniProt Q15375); experiment: Inhibition of human EphA7 assessed as residual activity at 1 uM relative to control
[21] = molecular target: Death-associated protein kinase 1 (Homo sapiens) (UniProt P53355); experiment: Inhibition of human DAPK1 assessed as residual activity at 1 uM relative to control
[22] = molecular target: Dual specificity protein kinase CLK2 (Homo sapiens) (UniProt P49760); experiment: Inhibition of human CLK2 assessed as residual activity at 1 uM relative to control
[23] = molecular target: Casein kinase I isoform delta (Homo sapiens) (UniProt P48730); experiment: Inhibition of human CK1d assessed as residual activity at 1 uM relative to control
[24] = molecular target: Cyclin-dependent kinase 5/CDK5 activator 1 (Homo sapiens) (UniProt Q00535+Q15078); experiment: Inhibition of human CDK5/p35 assessed as residual activity at 1 uM relative to control; assay type: protein-complex assay
[25] = molecular target: Tyrosine-protein kinase ABL2 (Homo sapiens) (UniProt P42684); experiment: Inhibition of human Arg assessed as residual activity at 1 uM relative to control
Chain of Tyrosine-protein kinase ABL2 (Homo sapiens) (P42684 whole entry): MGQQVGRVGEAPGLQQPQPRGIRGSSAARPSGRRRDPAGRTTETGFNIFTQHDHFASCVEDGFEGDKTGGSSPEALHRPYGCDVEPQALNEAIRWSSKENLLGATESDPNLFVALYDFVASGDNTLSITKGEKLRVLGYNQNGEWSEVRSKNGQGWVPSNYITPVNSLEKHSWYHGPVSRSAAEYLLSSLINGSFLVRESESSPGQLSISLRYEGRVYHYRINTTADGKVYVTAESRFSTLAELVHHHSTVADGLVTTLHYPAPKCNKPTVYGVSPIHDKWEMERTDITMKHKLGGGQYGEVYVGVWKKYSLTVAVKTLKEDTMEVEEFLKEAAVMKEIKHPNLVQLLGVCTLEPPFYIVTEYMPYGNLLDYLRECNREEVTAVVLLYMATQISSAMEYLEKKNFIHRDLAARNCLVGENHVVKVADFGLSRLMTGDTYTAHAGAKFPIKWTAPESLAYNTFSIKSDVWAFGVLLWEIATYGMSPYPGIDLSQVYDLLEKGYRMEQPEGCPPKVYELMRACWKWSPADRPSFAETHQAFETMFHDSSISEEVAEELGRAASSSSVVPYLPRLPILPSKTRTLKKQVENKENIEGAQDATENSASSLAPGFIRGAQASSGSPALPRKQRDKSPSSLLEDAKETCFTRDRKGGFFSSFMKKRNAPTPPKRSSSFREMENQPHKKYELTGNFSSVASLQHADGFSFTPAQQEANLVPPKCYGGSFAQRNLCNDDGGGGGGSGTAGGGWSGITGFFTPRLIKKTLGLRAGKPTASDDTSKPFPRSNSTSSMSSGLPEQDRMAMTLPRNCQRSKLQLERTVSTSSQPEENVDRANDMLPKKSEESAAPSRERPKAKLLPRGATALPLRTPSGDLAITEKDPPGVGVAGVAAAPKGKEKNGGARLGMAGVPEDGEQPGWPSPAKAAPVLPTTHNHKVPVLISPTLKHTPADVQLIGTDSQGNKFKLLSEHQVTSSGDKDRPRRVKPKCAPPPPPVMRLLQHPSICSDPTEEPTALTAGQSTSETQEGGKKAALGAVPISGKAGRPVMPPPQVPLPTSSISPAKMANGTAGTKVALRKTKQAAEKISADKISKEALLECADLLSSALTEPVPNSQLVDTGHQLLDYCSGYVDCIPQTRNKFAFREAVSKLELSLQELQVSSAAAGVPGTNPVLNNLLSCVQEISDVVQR

[26] = molecular target: Vascular endothelial growth factor receptor 2 (Homo sapiens) (UniProt P35968); experiment: Inhibition of VEGF-R2 (unknown origin) assessed as residual activity at 10 uM relative to control
[27] = molecular target: Serine/threonine-protein kinase Chk2 (Homo sapiens) (UniProt O96017); experiment: Inhibition of CHK2 (unknown origin) assessed as residual activity at 10 uM relative to control
[28] = molecular target: RAF proto-oncogene serine/threonine-protein kinase (Homo sapiens) (UniProt P04049); experiment: Inhibition of RAF1 (unknown origin) assessed as residual activity at 1 uM relative to control
Chain of RAF proto-oncogene serine/threonine-protein kinase (Homo sapiens) (P04049 whole entry): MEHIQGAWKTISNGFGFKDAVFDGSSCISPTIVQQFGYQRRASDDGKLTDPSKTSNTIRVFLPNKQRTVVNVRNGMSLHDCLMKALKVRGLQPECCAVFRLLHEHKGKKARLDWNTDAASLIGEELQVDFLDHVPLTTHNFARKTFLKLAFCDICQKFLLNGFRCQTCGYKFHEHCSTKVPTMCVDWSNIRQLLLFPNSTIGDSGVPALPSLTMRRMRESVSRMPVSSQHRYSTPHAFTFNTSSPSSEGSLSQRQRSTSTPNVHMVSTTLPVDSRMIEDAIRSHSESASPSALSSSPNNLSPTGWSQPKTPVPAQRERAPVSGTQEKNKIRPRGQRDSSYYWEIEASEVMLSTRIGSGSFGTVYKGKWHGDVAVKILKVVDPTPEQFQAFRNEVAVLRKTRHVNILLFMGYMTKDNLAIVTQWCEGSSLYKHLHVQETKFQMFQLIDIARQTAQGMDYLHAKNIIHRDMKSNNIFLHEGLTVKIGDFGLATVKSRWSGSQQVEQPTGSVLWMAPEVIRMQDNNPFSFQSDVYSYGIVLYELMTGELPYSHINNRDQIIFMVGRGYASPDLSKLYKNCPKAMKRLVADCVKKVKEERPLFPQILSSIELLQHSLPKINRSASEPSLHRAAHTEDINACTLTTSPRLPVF

Activity [1]: 79% | Activity [2]: 92% | Activity [3]: 89% | Activity [4]: 70% | Activity [5]: 96% | GI50 (SK-MEL-5): 160 nM | GI50 (HCT-15): 575 nM | Activity [6]: 111% | Activity [7]: 72% | Activity [8]: 114% | Activity [9]: 116% | GI50 (NCI-H226): 1420 nM | inhibition [10]: Active | Activity [11]: 94% | Activity [12]: 113% | Activity [13]: 99% | inhibition [14]: Active | Activity [15]: 93% | Activity [16]: 123% | Activity [17]: 55% | Activity [18]: 102% | Activity [19]: 123% | Activity [20]: 105% | Activity [22]: 81% | Activity [23]: 68% | Activity [24]: 96% | Activity [25]: 98% | Activity [26]: 102% | Activity [27]: 84% | Activity [28]: 97%
Structure (SMILES): O=C1Nc2ncccc2/C1=C1/Nc2ncccc2C1=O
GI50 (SNB-19): 517 nM | Activity (MCF7): 18.57% | Activity [21]: 94%
